Calls of active or inactive are those of the source.
Tests used:
[1] = system: Mus musculus; experiment: Analgesic activity in sc dosed CD-1 mouse assessed as inhibition of phenylquinone-induced writhing administered 15 to 90 mins prior challenge measured 5 mins post challenge; assay type: functional; details: CD-1, sc
How it was run: (§1)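 Male CD-1 mice, 18–24 g, five per group, dosed 15, 30, 60 or 90 min before phenyl-p-benzoquinone (0.125% in 5% aqueous ethanol); vehicle controls. Writhes were counted over 10 min, starting 5 min after challenge. For dose–response, ten mice per dose were tested at the peak time, with four doses plus control, randomized. Result given as % inhibition of writhes; ED50 by computer linear regression.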

[2] = system: Mus musculus; experiment: Analgesic activity in sc dosed CD-1 mouse assessed as delay in response to noxious heat stimuli measured after 15 to 60 mins post dosing by D'Amour-Smith tail-flick method; assay type: functional; details: CD-1, Tail
How it was run: (§2)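 Male CD-1 mice, ten per group, held in a plexiglass restrainer; an intense light beam served as the noxious heat stimulus, and tail-flick latency was recorded automatically. Two baseline readings were taken, unstable animals were excluded, and a cutoff was set. Dosing was sc, with vehicle at 10 mL/kg. Tests ran at 15, 30, 45 and 60 min, then at the peak time for at least three doses. Response past cutoff counted as analgesia; ED50 by linear regression.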

[3] = system: Mus musculus; experiment: Inhibition of morphine-induced mania in CD-1 mouse assessed as inhibition of stereotypic activity at 10 mg/kg, sc measured after 15 to 30 mins; assay type: functional; details: for inhibition in vivo at 10 mg/kg: CD-1, sc, route subcutaneous
How it was run: (§3)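 Male mice, 18–30 g, two pairs per group, dosed randomly. Controls received morphine sulfate 25 mg/kg sc; test groups received morphine plus compound. Animals were watched for 15–30 min for stereotyped increase in motor activity, and blocking of this behaviour was scored positive. For dose range, ED50 by linear regression.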

[4] = system: Mus musculus; experiment: Analgesic activity in CD-1 mouse assessed as delay in response to noxious heat stimuli at 25 mg/kg, sc measured after 15 to 60 mins post dosing by D'Amour-Smith tail-flick method relative to control; assay type: functional; details: route subcutaneous; how it was run: as §2
[5] = system: Mus musculus; experiment: Inhibition of morphine-induced mania in sc dosed CD-1 mouse assessed as inhibition of stereotypic activity measured after 15 to 30 mins; assay type: functional; how it was run: as §3
[6] = system: Mus musculus; experiment: Analgesic activity in po dosed CD-1 mouse assessed as inhibition of phenylquinone-induced writhing administered 15 to 90 mins prior challenge measured 5 mins post challenge; assay type: functional; details: CD-1, po; how it was run: as §1
[7] = system: Mus musculus; experiment: Analgesic activity in CD-1 mouse assessed as delay in response to noxious heat stimuli at 2 mg/kg, sc measured after 15 to 60 mins post dosing by D'Amour-Smith tail-flick method relative to control; assay type: functional; details: route subcutaneous; how it was run: as §2
[8] = system: Mus musculus; experiment: Toxicity in sc dosed CD-1 mouse assessed as physical dependence liability by infusion test; assay type: organism-based; details: in vivo
[9] = system: Mus musculus; experiment: Analgesic activity in po dosed CD-1 mouse assessed as delay in response to noxious heat stimuli measured after 15 to 60 mins post dosing by D'Amour-Smith tail-flick method; assay type: functional; details: CD-1, Tail
[10] = system: Mus musculus; experiment: Toxicity in sc dosed CD-1 mouse assessed as overt effects; assay type: organism-based; details: in vivo
[11] = system: Mus musculus; experiment: Analgesic activity in CD-1 mouse assessed as inhibition of phenylquinone-induced writhing at 10 mg/kg, sc administered 15 to 90 mins prior challenge measured 5 mins post challenge; assay type: functional; details: CD-1, sc, route subcutaneous; how it was run: as §1

| SMILES | ED50 [1] [mg/kg] | ED50 [2] [mg/kg] | Activity [4] [%] | ED50 ([5]; CD-1, sc) [mg/kg] | other results |
| --- | --- | --- | --- | --- | --- |
| Br.Oc1cccc(C23CCC(C2)N(CCc2ccc(Cl)c(Cl)c2)CC3)c1 (racemic) | 0.75 | 2.73 |  |  | inhibition [3]: inactive |
| Br.CCCN1CCC2(c3cccc(OC)c3)CCC1C2 (racemic) | 7.4 |  | 40 | 8.3 |  |
| Br.Oc1cccc(C23CCC(C2)N(Cc2ccco2)CC3)c1 (racemic) | 22.7 | 10 |  | 3.7 |  |
| Br.CC(=O)Oc1cccc(C23CCC(C2)N(CCc2cccs2)CC3)c1 (racemic) | 0.95 | ≤ 3.8 |  |  | ED50 [6]: 64 mg/kg |
| Br.Oc1cccc(C23CCC(C2)N(CCc2cccc(Cl)c2)CC3)c1 (racemic) | 0.46 | 5.46 |  |  | inhibition in vivo at 10 mg/kg [3]: 20% |
| Br.CCCN1CCC2(c3cccc(O)c3)CCC1C2 (racemic) | 8.79 |  | 20 |  | inhibition [3]: inactive |
| Br.O=C(CCCN1CCC2(c3cccc(O)c3)CCC1C2)c1ccc(F)cc1 (racemic) | 0.35 |  |  | 2.01 | Activity [7]: 40% |
| Br.CN1CCC2(c3cccc(O)c3)CCC1C2 (racemic) | 10 |  | 40 |  |  |
| Br.CCCCN1CCC2(c3cccc(O)c3)CCC1C2 (racemic) | 8.66 |  | 30 |  | inhibition in vivo at 10 mg/kg [3]: 40% |
| Br.Oc1cccc(C23CCC(C2)N(CCc2cccs2)CC3)c1 (racemic) | 0.72 | 11 |  | 10 |  |
| Br.CC(C)=CCN1CCC2(c3cccc(O)c3)CCC1C2 (racemic) | 25 |  | 20 |  | inhibition [3]: inactive |
| CC(C)=CCN1CC[C@]2(C)c3cc(O)ccc3C[C@H]1[C@H]2C [(+)-PENTAZOCINE] | 2.4 | 14.6 |  | 13.8 |  |
| Br.Oc1cccc(C23CCC(C2)N(CC2CC2)CC3)c1 (racemic) | 5.44 |  | 30 |  | inhibition in vivo at 10 mg/kg [3]: 20% |
| Br.Oc1cccc(C23CCC(C2)N(CCc2ccccc2)CC3)c1 (racemic) | 0.68 | 6.45 |  | 1.06 | ED50 [6]: 60.9 mg/kg; Activity [8]: Non-toxic |
| Br.COc1cccc(C23CCC(C2)N(CCc2ccccc2)CC3)c1 (racemic) | 5.99 | 13 |  |  | ED50 [5]: Active |
| Br.CC(=O)Oc1cccc(C23CCC(C2)N(C)CC3)c1 (racemic) | 14.1 |  | 14 | 16 |  |
| Br.CC(=O)Oc1cccc(C23CCC(C2)N(CCc2ccccc2)CC3)c1 (racemic) | 1 | 2.82 |  |  | ED50 [6]: 15.2 mg/kg; ED50 [9]: 35 mg/kg; inhibition [3]: inactive |
| Br.COc1cccc(C23CCC(C2)N(C)CC3)c1 (racemic) | 6.96 |  | 10 | 50 |  |
| Br.CCCCN1CCC2(c3cccc(OC)c3)CCC1C2 (racemic) | 4.87 | 9.71 |  |  | inhibition [3]: inactive |
| C=CCN1CC[C@]23c4c5ccc(O)c4O[C@H]2[C@@H](O)C=C[C@H]3[C@H]1C5 [NALORPHINE] |  |  |  | 0.43 |  |
| CN1CC[C@]23c4c5ccc(O)c4O[C@H]2[C@@H](O)C=C[C@H]3[C@H]1C5 [MORPHINE] | 0.68 |  |  |  |  |
| Br.Oc1ccc(CCN2CCC3(c4cccc(O)c4)CCC2C3)cc1 (racemic) | 2.08 | 25 |  |  | inhibition in vivo at 10 mg/kg [3]: 20%; Activity [10]: Toxic |
| Br.CCCCCN1CCC2(c3cccc(O)c3)CCC1C2 (racemic) | 8.34 |  | 20 | 4.31 |  |
| Br.CCCCCN1CCC2(c3cccc(OC)c3)CCC1C2 (racemic) | 5.77 |  | 40 |  | inhibition [3]: inactive |
| Br.COc1cccc(C23CCC(C2)N(CCCC(=O)c2ccc(F)cc2)CC3)c1 (racemic) | 0.85 |  |  | 3.7 | Activity [7]: 10% |
| Br.Cc1ccc(CCN2CCC3(c4cccc(O)c4)CCC2C3)cc1 (racemic) | 0.58 | 8.54 |  | ≤ 10 |  |
| Br.CCN1CCC2(c3cccc(OC)c3)CCC1C2 (racemic) | 11.9 | 17.7 |  |  | inhibition in vivo at 10 mg/kg [3]: 10% |
| Br.Oc1cccc(C23CCC(C2)N(CCc2ccc(Cl)cc2)CC3)c1 (racemic) | 0.42 | 7.32 |  |  | inhibition in vivo at 10 mg/kg [3]: 50% |
| Br.CCN1CCC2(c3cccc(O)c3)CCC1C2 (racemic) |  |  | 30 |  | inhibition in vivo at 10 mg/kg [11]: 41%; inhibition [3]: inactive |

Reference: ChEMBL document CHEMBL3243986, “Synthesis and analgetic activity of some 5-aryl-2azabicyclo[3.2.1]octanes” (J Med Chem, 1978)
